Assay results as given in ChEMBL document CHEMBL3259739, “Synthesis and structure-activity relationship of trisubstituted thiazoles as Cdc7 kinase inhibitors” (Eur J Med Chem, 2014).

Molecular target: Casein kinase I isoform gamma-2 (Homo sapiens) (UniProt P78368)
Assay: Inhibition of CSNK1G2 (unknown origin) at 1 uM relative to control; values are per cent of control
Conditions: not given

Casein kinase I isoform gamma-2 (Homo sapiens), sequence (P78368 whole entry, looked up, canonical isoform): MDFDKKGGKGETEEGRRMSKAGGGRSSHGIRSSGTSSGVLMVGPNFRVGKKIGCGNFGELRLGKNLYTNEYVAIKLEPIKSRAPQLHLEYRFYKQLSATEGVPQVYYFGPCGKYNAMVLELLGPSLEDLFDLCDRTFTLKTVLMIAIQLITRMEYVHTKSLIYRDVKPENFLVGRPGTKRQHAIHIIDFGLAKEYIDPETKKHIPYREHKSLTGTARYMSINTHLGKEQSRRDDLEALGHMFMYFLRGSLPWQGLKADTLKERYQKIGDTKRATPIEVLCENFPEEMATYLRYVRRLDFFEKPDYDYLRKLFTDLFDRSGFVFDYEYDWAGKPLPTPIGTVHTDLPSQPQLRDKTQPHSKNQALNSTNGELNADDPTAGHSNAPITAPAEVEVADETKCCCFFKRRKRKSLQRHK

| Structure (SMILES) | residual activity |
| --- | --- |
| COc1ccc(-c2nc(-c3ccnc(N)n3)sc2C(N)=O)c(Cl)c1 | 5.2% |
| CCOC(=O)c1sc(-c2ccncc2)nc1O | 77% |
| NC(=O)c1sc(-c2ccnc(N)n2)nc1-c1ccc(Cl)cc1Cl | 5% |

Molecular target: Mitogen-activated protein kinase 14 (Homo sapiens) (UniProt Q16539)
Assay: Inhibition of p38-alpha (unknown origin) at 1 uM relative to control; values are per cent of control
Conditions: not given

Mitogen-activated protein kinase 14 (Homo sapiens), sequence (Q16539 whole entry): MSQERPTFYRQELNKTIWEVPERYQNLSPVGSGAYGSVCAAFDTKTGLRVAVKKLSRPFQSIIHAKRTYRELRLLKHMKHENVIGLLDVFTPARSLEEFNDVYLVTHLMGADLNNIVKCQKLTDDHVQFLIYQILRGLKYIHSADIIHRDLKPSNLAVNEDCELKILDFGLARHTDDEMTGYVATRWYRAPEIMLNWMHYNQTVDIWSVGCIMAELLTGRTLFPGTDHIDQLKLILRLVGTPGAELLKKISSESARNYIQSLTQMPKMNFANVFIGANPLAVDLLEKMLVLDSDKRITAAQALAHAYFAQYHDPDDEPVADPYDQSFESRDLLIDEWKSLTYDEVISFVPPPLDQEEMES

| Structure (SMILES) | residual activity |
| --- | --- |
| COc1ccc(-c2nc(-c3ccnc(N)n3)sc2C(N)=O)c(Cl)c1 | 100% |
| CCOC(=O)c1sc(-c2ccncc2)nc1O | 76% |
| NC(=O)c1sc(-c2ccnc(N)n2)nc1-c1ccc(Cl)cc1Cl | 95% |

Molecular target: Non-receptor tyrosine-protein kinase TYK2 (Homo sapiens) (UniProt P29597)
Assay: Inhibition of JH1 catalytic domain of TYK2 (unknown origin) at 1 uM relative to control
Conditions: values are per cent of control
In short: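 Competitive binding panel (KinomeSCAN) of 100 kinases, with compound tested at 1 µM in duplicate. The read-out was percent inhibition relative to control.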

Non-receptor tyrosine-protein kinase TYK2 (Homo sapiens), sequence (P29597 whole entry, the tested form may be a part): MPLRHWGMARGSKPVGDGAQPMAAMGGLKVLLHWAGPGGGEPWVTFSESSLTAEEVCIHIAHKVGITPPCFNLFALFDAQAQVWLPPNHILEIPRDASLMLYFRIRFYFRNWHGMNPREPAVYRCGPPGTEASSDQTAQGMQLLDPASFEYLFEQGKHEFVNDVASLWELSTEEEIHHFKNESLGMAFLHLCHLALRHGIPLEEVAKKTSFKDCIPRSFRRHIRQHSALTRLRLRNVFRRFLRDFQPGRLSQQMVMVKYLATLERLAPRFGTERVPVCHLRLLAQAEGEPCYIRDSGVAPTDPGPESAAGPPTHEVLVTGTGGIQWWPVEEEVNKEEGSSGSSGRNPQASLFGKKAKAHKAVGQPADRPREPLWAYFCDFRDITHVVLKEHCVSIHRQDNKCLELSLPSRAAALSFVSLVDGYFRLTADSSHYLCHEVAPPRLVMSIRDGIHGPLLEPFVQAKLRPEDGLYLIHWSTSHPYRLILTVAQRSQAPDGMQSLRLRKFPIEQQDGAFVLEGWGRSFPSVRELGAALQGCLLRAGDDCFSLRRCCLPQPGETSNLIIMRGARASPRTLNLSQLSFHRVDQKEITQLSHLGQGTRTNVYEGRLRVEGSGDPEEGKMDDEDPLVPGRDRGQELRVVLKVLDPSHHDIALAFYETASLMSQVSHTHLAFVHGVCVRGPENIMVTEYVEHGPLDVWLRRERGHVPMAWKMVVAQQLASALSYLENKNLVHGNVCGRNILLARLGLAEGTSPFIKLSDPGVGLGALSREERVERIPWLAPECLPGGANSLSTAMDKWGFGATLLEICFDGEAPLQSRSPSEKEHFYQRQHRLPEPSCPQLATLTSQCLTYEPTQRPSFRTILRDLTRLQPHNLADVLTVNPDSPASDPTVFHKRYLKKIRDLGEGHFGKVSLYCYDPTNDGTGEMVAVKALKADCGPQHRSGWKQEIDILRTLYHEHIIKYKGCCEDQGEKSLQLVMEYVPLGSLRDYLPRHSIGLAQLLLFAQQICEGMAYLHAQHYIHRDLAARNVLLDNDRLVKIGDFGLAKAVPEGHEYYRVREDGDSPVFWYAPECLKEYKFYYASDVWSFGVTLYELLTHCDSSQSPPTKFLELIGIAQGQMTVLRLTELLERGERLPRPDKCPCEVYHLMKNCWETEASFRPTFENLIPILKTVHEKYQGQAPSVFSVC

| Structure (SMILES) | residual binding, % of control |
| --- | --- |
| COc1ccc(-c2nc(-c3ccnc(N)n3)sc2C(N)=O)c(Cl)c1 | 94% |
| CCOC(=O)c1sc(-c2ccncc2)nc1O | 100% |
| NC(=O)c1sc(-c2ccnc(N)n2)nc1-c1ccc(Cl)cc1Cl | 100% |

Molecular target: cAMP-dependent protein kinase catalytic subunit alpha (Homo sapiens) (UniProt P17612)
Assay: Inhibition of PKACalpha (unknown origin) at 1 uM relative to control
Conditions: values are per cent of control
In short: (§1)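 KinomeSCAN competitive binding panel of 100 kinases; compounds tested at 1 µM in duplicate; read-out is percent […] control.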

| Structure (SMILES) | residual binding, % of control |
| --- | --- |
| COc1ccc(-c2nc(-c3ccnc(N)n3)sc2C(N)=O)c(Cl)c1 | 70% |
| CCOC(=O)c1sc(-c2ccncc2)nc1O | 100% |
| NC(=O)c1sc(-c2ccnc(N)n2)nc1-c1ccc(Cl)cc1Cl | 69% |

Molecular target: T1, Phosphatidylinositol 4,5-bisphosphate 3-kinase catalytic subunit delta isoform (Homo sapiens) (UniProt O00329)
T1 sequence (whole entry): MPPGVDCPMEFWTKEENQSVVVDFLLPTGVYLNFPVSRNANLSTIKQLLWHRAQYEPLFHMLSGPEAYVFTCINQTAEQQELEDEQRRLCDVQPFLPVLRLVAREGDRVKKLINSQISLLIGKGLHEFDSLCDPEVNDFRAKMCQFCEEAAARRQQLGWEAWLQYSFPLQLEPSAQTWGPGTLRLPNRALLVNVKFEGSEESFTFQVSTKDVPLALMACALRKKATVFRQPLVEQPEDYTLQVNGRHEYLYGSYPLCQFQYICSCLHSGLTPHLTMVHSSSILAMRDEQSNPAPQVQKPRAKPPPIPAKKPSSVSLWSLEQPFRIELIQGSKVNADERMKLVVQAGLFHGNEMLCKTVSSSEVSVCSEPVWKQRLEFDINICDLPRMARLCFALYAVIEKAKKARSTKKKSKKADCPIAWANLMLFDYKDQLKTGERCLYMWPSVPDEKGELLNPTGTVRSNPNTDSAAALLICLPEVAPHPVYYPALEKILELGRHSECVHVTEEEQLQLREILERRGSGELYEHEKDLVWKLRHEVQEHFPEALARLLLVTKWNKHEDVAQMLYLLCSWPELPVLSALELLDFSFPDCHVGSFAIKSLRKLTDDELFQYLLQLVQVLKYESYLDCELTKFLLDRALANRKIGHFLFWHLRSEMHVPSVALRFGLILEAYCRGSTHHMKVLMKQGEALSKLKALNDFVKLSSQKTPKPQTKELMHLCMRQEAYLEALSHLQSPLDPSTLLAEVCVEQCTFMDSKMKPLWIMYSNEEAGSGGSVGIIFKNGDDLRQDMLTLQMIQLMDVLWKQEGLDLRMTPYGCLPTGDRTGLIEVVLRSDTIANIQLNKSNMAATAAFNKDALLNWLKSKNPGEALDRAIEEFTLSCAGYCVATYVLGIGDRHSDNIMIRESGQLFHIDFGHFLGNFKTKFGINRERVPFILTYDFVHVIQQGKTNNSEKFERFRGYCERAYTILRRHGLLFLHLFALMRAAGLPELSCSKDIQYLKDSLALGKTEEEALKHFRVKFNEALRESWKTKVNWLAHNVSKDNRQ
Assay: Inhibition of PIK3CD (unknown origin) at 1 uM relative to control
Conditions: values are per cent of control
In short: as §1

| Structure (SMILES) | residual binding, % of control |
| --- | --- |
| COc1ccc(-c2nc(-c3ccnc(N)n3)sc2C(N)=O)c(Cl)c1 | 55% |
| CCOC(=O)c1sc(-c2ccncc2)nc1O | 97% |
| NC(=O)c1sc(-c2ccnc(N)n2)nc1-c1ccc(Cl)cc1Cl | 78% |

Molecular target: T2, Mitogen-activated protein kinase 12 (Homo sapiens) (UniProt P53778)
T2 sequence (whole entry): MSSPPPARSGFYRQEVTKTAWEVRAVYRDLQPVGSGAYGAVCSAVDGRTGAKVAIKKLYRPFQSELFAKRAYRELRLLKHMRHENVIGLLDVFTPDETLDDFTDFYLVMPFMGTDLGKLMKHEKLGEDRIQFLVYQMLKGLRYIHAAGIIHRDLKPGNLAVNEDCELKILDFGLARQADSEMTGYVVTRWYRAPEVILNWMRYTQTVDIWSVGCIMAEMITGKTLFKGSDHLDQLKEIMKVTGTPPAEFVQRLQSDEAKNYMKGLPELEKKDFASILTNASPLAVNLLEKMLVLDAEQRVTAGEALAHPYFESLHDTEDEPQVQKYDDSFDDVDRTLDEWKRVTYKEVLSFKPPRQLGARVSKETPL
Assay: Inhibition of p38-gamma (unknown origin) at 1 uM relative to control; values are per cent of control
Conditions: not given

| Structure (SMILES) | residual activity |
| --- | --- |
| COc1ccc(-c2nc(-c3ccnc(N)n3)sc2C(N)=O)c(Cl)c1 | 91% |
| CCOC(=O)c1sc(-c2ccncc2)nc1O | 100% |
| NC(=O)c1sc(-c2ccnc(N)n2)nc1-c1ccc(Cl)cc1Cl | 65% |

Molecular target: MAP kinase-activated protein kinase 2 (Homo sapiens) (UniProt P49137)
Assay: Inhibition of MAPKAPK2 (unknown origin) at 1 uM relative to control; values are per cent of control
Conditions: not given

MAP kinase-activated protein kinase 2 (Homo sapiens), sequence (P49137 whole entry, looked up): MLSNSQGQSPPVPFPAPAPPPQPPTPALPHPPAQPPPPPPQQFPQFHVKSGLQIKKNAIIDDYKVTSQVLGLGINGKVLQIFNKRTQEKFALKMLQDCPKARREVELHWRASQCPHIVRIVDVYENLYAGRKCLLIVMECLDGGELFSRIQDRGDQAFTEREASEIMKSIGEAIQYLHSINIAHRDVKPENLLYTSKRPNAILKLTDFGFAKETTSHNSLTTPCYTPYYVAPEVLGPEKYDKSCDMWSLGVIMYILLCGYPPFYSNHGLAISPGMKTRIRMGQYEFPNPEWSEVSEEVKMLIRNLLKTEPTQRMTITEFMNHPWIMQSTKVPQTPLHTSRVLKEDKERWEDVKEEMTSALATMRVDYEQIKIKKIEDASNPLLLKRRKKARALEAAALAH

| Structure (SMILES) | residual activity |
| --- | --- |
| COc1ccc(-c2nc(-c3ccnc(N)n3)sc2C(N)=O)c(Cl)c1 | 100% |
| CCOC(=O)c1sc(-c2ccncc2)nc1O | 94% |
| NC(=O)c1sc(-c2ccnc(N)n2)nc1-c1ccc(Cl)cc1Cl | 96% |

Test system: not listed separately
Assay: Intrinsic clearance in rat liver microsomes at 1 uM after 30 mins by reverse phase HPLC analysis in presence of NADPH
Format: ADME
Conditions: read-out: CLH
In short: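 Reactions were stopped with MeCN after 0 or 30 min. Samples were analysed by reverse-phase HPLC–tandem MS to give intrinsic clearance (µl/min/mg).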

| Structure (SMILES) | microsomal CLint at 1 µM |
| --- | --- |
| COc1ccc(-c2nc(-c3ccnc(N)n3)sc2C(N)=O)c(Cl)c1 | 99 µL/min/mg |
| CCOC(=O)c1sc(-c2ccncc2)nc1O | < 14 µL/min/mg |
| NC(=O)c1sc(-c2ccnc(N)n2)nc1-c1ccc(Cl)cc1Cl | 22 µL/min/mg |

Molecular target: T3, Aurora kinase A (Homo sapiens) (UniProt O14965)
T3 sequence (whole entry): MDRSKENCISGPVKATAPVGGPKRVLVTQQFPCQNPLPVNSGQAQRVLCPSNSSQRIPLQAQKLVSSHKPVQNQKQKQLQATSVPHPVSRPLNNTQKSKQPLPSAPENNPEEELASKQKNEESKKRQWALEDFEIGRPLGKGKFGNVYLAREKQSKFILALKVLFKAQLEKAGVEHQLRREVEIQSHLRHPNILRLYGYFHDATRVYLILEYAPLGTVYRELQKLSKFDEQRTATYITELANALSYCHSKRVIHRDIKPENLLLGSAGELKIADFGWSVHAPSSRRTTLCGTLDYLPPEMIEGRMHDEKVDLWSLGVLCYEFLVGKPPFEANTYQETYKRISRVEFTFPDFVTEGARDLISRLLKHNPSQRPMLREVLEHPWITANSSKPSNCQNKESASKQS
Assay: Inhibition of AURKA (unknown origin) at 1 uM relative to control; values are per cent of control
Conditions: not given

| Structure (SMILES) | residual activity |
| --- | --- |
| COc1ccc(-c2nc(-c3ccnc(N)n3)sc2C(N)=O)c(Cl)c1 | 55% |
| CCOC(=O)c1sc(-c2ccncc2)nc1O | 100% |
| NC(=O)c1sc(-c2ccnc(N)n2)nc1-c1ccc(Cl)cc1Cl | 77% |
